The subject of assay [1] is Streptococcus pneumoniae. Nature of the assay: Antimicrobial activity against atypical Streptococcus pneumoniae L4 by broth dilution method.
Assay [2] deals with Streptococcus pneumoniae. Nature of the assay: Antimicrobial activity against Streptococcus pneumoniae L6 with gyrA Ser81Phe, parC Lys137Asn and parE Ile460Val mutation by broth dilution method.
Assay [3] deals with Streptococcus mitis. Nature of the assay: Antimicrobial activity against Streptococcus mitis HK260 with gyrA Ser114Gly, and parC Ser52Gly, Asn91Asp mutation by broth dilution method. The class given is functional. Put shortly:
(§1)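 Ciprofloxacin and levofloxacin MICs were determined by broth dilution following CLSI (formerly NCCLS) guidance. S. pneumoniae ATCC 6303 and ATCC 49619 served as control strains. Reference strains were S. mitis ATCC 49456 and S. oralis ATCC 10557. The clinical isolates came from patients at a Hong Kong teaching hospital.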

In assay [4] the test system is Streptococcus pneumoniae. Nature of the assay: Antimicrobial activity against Streptococcus pneumoniae L14 with parC Lys137Asn and parE Ile460Val mutation by broth dilution method.
Assay [5] deals with Streptococcus mitis. Nature of the assay: Antimicrobial activity against Streptococcus mitis HK666 with gyrA Ser114Gly, and parC Ser52Gly, Asn91Asp, Glu135Asp mutation by broth dilution method. Format: functional. Put shortly:
as §1

In assay [6] the test system is Streptococcus viridans. Nature of the assay: Antimicrobial activity against Viridans streptococcus L17 with gyrA Ser114Gly, gyrB Ser494Thr and parC Ser52Gly, Asn91Asp mutation by broth dilution method. Format: functional. The procedure, abridged: as §1
Assay [7] deals with Streptococcus oralis. As to the kind of experiment: Antimicrobial activity against Streptococcus oralis HK417 with gyrA Ser114Gly, and parC Ser52Gly, Asn91Asp mutation by broth dilution method. The class given is functional. The procedure, abridged:
as §1

For assay [8], the system named is Streptococcus oralis. As to the kind of experiment: Antimicrobial activity against Streptococcus oralis HK553 with gyrA Ser114Gly, and parC Ser52Gly, Asn91Asp mutation by broth dilution method. Format: functional. The procedure, abridged: as §1
In assay [9] the test system is Streptococcus oralis. As to the kind of experiment: Antimicrobial activity against Streptococcus oralis HK496 with gyrA Ser114Gly, and parC Ser52Gly, Asn91Asp mutation by broth dilution method. The class given is functional. Put shortly: as §1
The test system of assay [10] is Streptococcus pneumoniae. As to the kind of experiment: Antimicrobial activity against Streptococcus pneumoniae L22 with parC Lys137Asn and parE Ile460Val mutation by broth dilution method.
Assay [11] concerns Streptococcus pneumoniae. Nature of the assay: Antimicrobial activity against atypical Streptococcus pneumoniae L25 with parC Lys137Asn mutation by broth dilution method.
Assay [12] deals with Streptococcus pneumoniae. Nature of the assay: Antimicrobial activity against atypical Streptococcus pneumoniae L9 with gyrA Ser114Gly, gyrB Ser494Thr and parC Lys137Asn mutation by broth dilution method.
The test system of assay [13] is Streptococcus oralis. As to the kind of experiment: Antimicrobial activity against Streptococcus oralis HK579 with gyrA Ser114Gly, and parC Ser52Gly, Asn91Asp mutation by broth dilution method. The class given is functional. Put shortly: as §1
Assay [14] deals with Streptococcus viridans. As to the kind of experiment: Antimicrobial activity against Viridans streptococcus L26 gyrA Ser81Phe and parC Lys137Asn mutation by broth dilution method. Format: functional. The procedure, abridged:
as §1

Assay [15] deals with Streptococcus oralis. Nature of the assay: Antimicrobial activity against Streptococcus oralis HK575 with gyrA Ser114Gly, Leu155Val and parC Ser52Gly, Asn91Asp, Pro140Ser mutation by broth dilution method. The class given is functional. The procedure, abridged: as §1
Assay [16] concerns Streptococcus oralis. As to the kind of experiment: Antimicrobial activity against Streptococcus oralis HK299 with gyrA Ser114Gly, and parC Ser52Gly, Asn91Asp mutation by broth dilution method. The class given is functional. The procedure, abridged: as §1
Assay [17] has as its system Streptococcus pneumoniae. As to the kind of experiment: Antimicrobial activity against atypical Streptococcus pneumoniae L3 with parC Lys137Asn mutation by broth dilution method.
Assay [18] relates to Streptococcus pneumoniae. As to the kind of experiment: Antimicrobial activity against atypical Streptococcus pneumoniae L8 with parC Ser52Gly, Phe55His, Ser58Gly, Asn91Asp, Lys197Asn mutation by broth dilution method.
The test system of assay [19] is Streptococcus mitis. Nature of the assay: Antimicrobial activity against Streptococcus mitis HK467 with gyrA Ser114Gly, Leu155Val and parC Ser52Gly, Asn91Asp, mutation by broth dilution method. Format: functional. The procedure, abridged: as §1
Assay [20] has as its system Streptococcus pneumoniae. Nature of the assay: Antimicrobial activity against atypical Streptococcus pneumoniae L11 with parC Ser52Gly, Asn91Asp, Glu135Asp mutation by broth dilution method.
In assay [21] the test system is Streptococcus mitis. Nature of the assay: Antimicrobial activity against Streptococcus mitis HK135786 with gyrA Ser114Gly, and parC Ser52Gly, Asn91Asp mutation by broth dilution method. Format: functional. The procedure, abridged: as §1
Assay [22] deals with Streptococcus mitis. Nature of the assay: Antimicrobial activity against Streptococcus mitis HK680 with gyrA Ser114Gly, and parC Ser52Gly, Asn91Asp mutation by broth dilution method. Format: functional. Put shortly: as §1
The test system of assay [23] is Streptococcus mitis. As to the kind of experiment: Antimicrobial activity against Streptococcus mitis HK141 with gyrA Ser114Gly, and parC Ser52Gly, Asn91Asp mutation by broth dilution method. Format: functional. The procedure, abridged:
as §1

SMILES strings stand for the structures. Converted amounts (≈) assume the structure as drawn.

On to `O=C(O)c1cn(C2CC2)c2cc(N3CCNCC3)c(F)cc2c1=O` [CIPROFLOXACIN], for which the MIC is 4 µg/mL (≈ 12.1 µM) in the assay on Streptococcus pneumoniae [1]; 8 µg/mL (≈ 24.1 µM) in the assay with Streptococcus pneumoniae [2]; under 0.5 µg/mL against Streptococcus mitis [3]; 4 µg/mL (≈ 12.1 µM) in the assay with Streptococcus pneumoniae [4]; 2 µg/mL (≈ 6.04 µM) in the assay on Streptococcus mitis [5]; 4 µg/mL (≈ 12.1 µM) against Streptococcus viridans [6]. For the same compound, the MIC with Streptococcus oralis [7] was 2 µg/mL (≈ 6.04 µM); in the assay on Streptococcus oralis [8], 2 µg/mL (≈ 6.04 µM); in the assay on Streptococcus oralis [9], 2 µg/mL (≈ 6.04 µM); in the assay with Streptococcus pneumoniae [10], 4 µg/mL (≈ 12.1 µM); with Streptococcus pneumoniae [11], 4 µg/mL (≈ 12.1 µM); in the assay with Streptococcus pneumoniae [12], 4 µg/mL (≈ 12.1 µM). The MIC came out at 4 µg/mL (≈ 12.1 µM) in the assay on Streptococcus oralis [13]; 16 µg/mL (≈ 48.3 µM) against Streptococcus viridans [14]; 1 µg/mL (≈ 3.02 µM) against Streptococcus oralis [15]; 4 µg/mL (≈ 12.1 µM) in the assay with Streptococcus oralis [16]; 4 µg/mL (≈ 12.1 µM) in the assay with Streptococcus pneumoniae [17]; 8 µg/mL (≈ 24.1 µM) against Streptococcus pneumoniae [18]. Also, the MIC is 2 µg/mL (≈ 6.04 µM) against Streptococcus mitis [19]; 8 µg/mL (≈ 24.1 µM) with Streptococcus pneumoniae [20]; 4 µg/mL (≈ 12.1 µM) against Streptococcus mitis [21]; 2 µg/mL (≈ 6.04 µM) against Streptococcus mitis [22]; 1 µg/mL (≈ 3.02 µM) against Streptococcus mitis [23].
